According to ChEMBL document CHEMBL4334451, “Natural Alkaloid Berberine Activity against Pseudomonas aeruginosa MexXY-Mediated Aminoglycoside Resistance: In Silico and in Vitro Studies” (J Nat Prod, 2019):
The source made the active and inactive calls. The calls are words filed in the database; no cut-off is given here.

Key:
[1] = target: T1, MexXY/OprM (Pseudomonas aeruginosa (strain ATCC 15692 / DSM 22644 / CIP 104116 / JCM14847 / LMG 12228 / 1C / PRS 101 / PAO1)) (UniProt Q51487+Q9ZNG9+Q9ZNG8); assay: Inhibition of MexXY/OPRM in Pseudomonas aeruginosa C6 assessed as reduction in bacterial resistance to tobramycin by measuring tobramycin MIC at 80 ug/ml incubated for 24 to 48 hrs by broth microdilution method (reference value: 2 ug/ml); assay type: protein-complex assay
[2] = target: T1, MexXY/OprM (Pseudomonas aeruginosa (strain ATCC 15692 / DSM 22644 / CIP 104116 / JCM14847 / LMG 12228 / 1C / PRS 101 / PAO1)); assay: Inhibition of MexXY/OPRM in Pseudomonas aeruginosa C98 assessed as reduction in bacterial resistance to tobramycin by measuring tobramycin MIC at 80 ug/ml incubated for 24 to 48 hrs by broth microdilution method (reference value: 64 ug/ml); assay type: protein-complex assay
In short: (§1)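 Broth microdilution per CLSI, with P. aeruginosa ATCC 27853 as reference strain, in 2-fold dilution series. Plates were incubated at 37°C and read for visible growth at 24 and 48 h. Berberine stock was in 50% DMSO/50% methanol, with final DMSO kept near 1%. Berberine was tested at 10–320 µg/ml, alone or at a fixed level with serial tobramycin.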

[3] = target: T1, MexXY/OprM (Pseudomonas aeruginosa (strain ATCC 15692 / DSM 22644 / CIP 104116 / JCM14847 / LMG 12228 / 1C / PRS 101 / PAO1)); assay: Inhibition of MexXY/OPRM in Pseudomonas aeruginosa AR51 assessed as reduction in bacterial resistance to tobramycin by measuring tobramycin MIC at 80 ug/ml incubated for 24 to 48 hrs by broth microdilution method (reference value: 16 ug/ml); assay type: protein-complex assay
[4] = target: T1, MexXY/OprM (Pseudomonas aeruginosa (strain ATCC 15692 / DSM 22644 / CIP 104116 / JCM14847 / LMG 12228 / 1C / PRS 101 / PAO1)); assay: Inhibition of MexXY/OPRM in Pseudomonas aeruginosa C95 assessed as reduction in bacterial resistance to tobramycin by measuring log reduction in colony forming unit at 80 ug/ml in presence of 1XMIC to 2XMIC tobramycin measured after 24 hrs by Time-kill curve analysis; assay type: protein-complex assay
[5] = tested on: Erythrocyte; assay: Hemolytic activity in human RBC at 10 to 320 ug/ml incubated for 1 hr by spectrophotometry; assay type: ADME, cell-based
In short: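 Fresh heparinized human blood diluted in PBS pH 7.4, washed 3x, resuspended to ~20 vol%. Erythrocyte suspension mixed 1:1 with 1:2 serial berberine dilutions in PBS. PBS served as negative control, 0.2 vol% Triton X-100 as positive control.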

[6] = target: T1, MexXY/OprM (Pseudomonas aeruginosa (strain ATCC 15692 / DSM 22644 / CIP 104116 / JCM14847 / LMG 12228 / 1C / PRS 101 / PAO1)); assay: Inhibition of MexXY/OPRM in Pseudomonas aeruginosa C51 assessed as bacterial growth up to 320 ug/ml incubated for 24 to 48 hrs by broth microdilution method; assay type: protein-complex assay
In short: (§2)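 Broth microdilution following CLSI guidelines, with P. aeruginosa ATCC 27853 as reference strain. Berberine was tested at 2-fold concentrations from 10 to 320 µg/ml, dissolved in 50% DMSO/50% methanol, with the top concentration set to keep final DMSO close to 1%. Plates were incubated at 37°C and read for visible growth at 24 and 48 h.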

[7] = target: T1, MexXY/OprM (Pseudomonas aeruginosa (strain ATCC 15692 / DSM 22644 / CIP 104116 / JCM14847 / LMG 12228 / 1C / PRS 101 / PAO1)); assay: Inhibition of MexXY/OPRM in Pseudomonas aeruginosa C61 assessed as bacterial growth up to 320 ug/ml incubated for 24 to 48 hrs by broth microdilution method; assay type: protein-complex assay; in short: as §2
[8] = target: T1, MexXY/OprM (Pseudomonas aeruginosa (strain ATCC 15692 / DSM 22644 / CIP 104116 / JCM14847 / LMG 12228 / 1C / PRS 101 / PAO1)); assay: Inhibition of MexXY/OPRM in Pseudomonas aeruginosa C76 assessed as bacterial growth up to 320 ug/ml incubated for 24 to 48 hrs by broth microdilution method; assay type: protein-complex assay; in short: as §2
[9] = target: T1, MexXY/OprM (Pseudomonas aeruginosa (strain ATCC 15692 / DSM 22644 / CIP 104116 / JCM14847 / LMG 12228 / 1C / PRS 101 / PAO1)); assay: Inhibition of MexXY/OPRM in Pseudomonas aeruginosa C83 assessed as bacterial growth up to 320 ug/ml incubated for 24 to 48 hrs by broth microdilution method; assay type: protein-complex assay; in short: as §2
[10] = target: T1, MexXY/OprM (Pseudomonas aeruginosa (strain ATCC 15692 / DSM 22644 / CIP 104116 / JCM14847 / LMG 12228 / 1C / PRS 101 / PAO1)); assay: Inhibition of MexXY/OPRM in Pseudomonas aeruginosa C84 assessed as bacterial growth up to 320 ug/ml incubated for 24 to 48 hrs by broth microdilution method; assay type: protein-complex assay; in short: as §1
[11] = target: T1, MexXY/OprM (Pseudomonas aeruginosa (strain ATCC 15692 / DSM 22644 / CIP 104116 / JCM14847 / LMG 12228 / 1C / PRS 101 / PAO1)); assay: Inhibition of MexXY/OPRM in Pseudomonas aeruginosa C86 assessed as bacterial growth up to 320 ug/ml incubated for 24 to 48 hrs by broth microdilution method; assay type: protein-complex assay; in short: as §1
[12] = target: T1, MexXY/OprM (Pseudomonas aeruginosa (strain ATCC 15692 / DSM 22644 / CIP 104116 / JCM14847 / LMG 12228 / 1C / PRS 101 / PAO1)); assay: Inhibition of MexXY/OPRM in Pseudomonas aeruginosa C93 assessed as bacterial growth up to 320 ug/ml incubated for 24 to 48 hrs by broth microdilution method; assay type: protein-complex assay; in short: as §1
[13] = target: T1, MexXY/OprM (Pseudomonas aeruginosa (strain ATCC 15692 / DSM 22644 / CIP 104116 / JCM14847 / LMG 12228 / 1C / PRS 101 / PAO1)); assay: Inhibition of MexXY/OPRM in Pseudomonas aeruginosa C95 assessed as bacterial growth up to 320 ug/ml incubated for 24 to 48 hrs by broth microdilution method; assay type: protein-complex assay; in short: as §1
[14] = target: T1, MexXY/OprM (Pseudomonas aeruginosa (strain ATCC 15692 / DSM 22644 / CIP 104116 / JCM14847 / LMG 12228 / 1C / PRS 101 / PAO1)); assay: Inhibition of MexXY/OPRM in Pseudomonas aeruginosa C103 assessed as bacterial growth up to 320 ug/ml incubated for 24 to 48 hrs by broth microdilution method; assay type: protein-complex assay; in short: as §2
[15] = target: T1, MexXY/OprM (Pseudomonas aeruginosa (strain ATCC 15692 / DSM 22644 / CIP 104116 / JCM14847 / LMG 12228 / 1C / PRS 101 / PAO1)); assay: Inhibition of MexXY/OPRM in Pseudomonas aeruginosa C104 assessed as bacterial growth up to 320 ug/ml incubated for 24 to 48 hrs by broth microdilution method; assay type: protein-complex assay; in short: as §2
[16] = target: T1, MexXY/OprM (Pseudomonas aeruginosa (strain ATCC 15692 / DSM 22644 / CIP 104116 / JCM14847 / LMG 12228 / 1C / PRS 101 / PAO1)); assay: Inhibition of MexXY/OPRM in Pseudomonas aeruginosa AR48 assessed as bacterial growth up to 320 ug/ml incubated for 24 to 48 hrs by broth microdilution method; assay type: protein-complex assay; in short: as §2
[17] = target: T1, MexXY/OprM (Pseudomonas aeruginosa (strain ATCC 15692 / DSM 22644 / CIP 104116 / JCM14847 / LMG 12228 / 1C / PRS 101 / PAO1)); assay: Inhibition of MexXY/OPRM in Pseudomonas aeruginosa AR61 assessed as bacterial growth up to 320 ug/ml incubated for 24 to 48 hrs by broth microdilution method; assay type: protein-complex assay; in short: as §2
[18] = target: T1, MexXY/OprM (Pseudomonas aeruginosa (strain ATCC 15692 / DSM 22644 / CIP 104116 / JCM14847 / LMG 12228 / 1C / PRS 101 / PAO1)); assay: Inhibition of MexXY/OPRM in Pseudomonas aeruginosa C67 assessed as bacterial growth up to 320 ug/ml incubated for 24 to 48 hrs by broth microdilution method; assay type: protein-complex assay; in short: as §2
[19] = target: T1, MexXY/OprM (Pseudomonas aeruginosa (strain ATCC 15692 / DSM 22644 / CIP 104116 / JCM14847 / LMG 12228 / 1C / PRS 101 / PAO1)); assay: Inhibition of MexXY/OPRM in Pseudomonas aeruginosa C60 assessed as reduction in bacterial resistance to tobramycin by measuring fold reduction in tobramycin MIC at 80 ug/ml incubated for 24 to 48 hrs by broth microdilution method; assay type: protein-complex assay
[20] = target: T1, MexXY/OprM (Pseudomonas aeruginosa (strain ATCC 15692 / DSM 22644 / CIP 104116 / JCM14847 / LMG 12228 / 1C / PRS 101 / PAO1)); assay: Inhibition of MexXY/OPRM in Pseudomonas aeruginosa C84 assessed as reduction in bacterial resistance to tobramycin by measuring fold reduction in tobramycin MIC at 80 ug/ml incubated for 24 to 48 hrs by broth microdilution method; assay type: protein-complex assay
In short: (§3)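 Tobramycin MIC by CLSI broth microdilution at 37°C, read at 24 and 48 h, with and without a fixed berberine concentration selected from checkerboard assays. Berberine stock was in 50% DMSO/50% methanol, final DMSO about 1%. A 2-fold decrease in tobramycin MIC was scored as synergy.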

[21] = target: T1, MexXY/OprM (Pseudomonas aeruginosa (strain ATCC 15692 / DSM 22644 / CIP 104116 / JCM14847 / LMG 12228 / 1C / PRS 101 / PAO1)); assay: Inhibition of MexXY/OPRM in Pseudomonas aeruginosa C89 assessed as reduction in bacterial resistance to tobramycin by measuring fold reduction in tobramycin MIC at 80 ug/ml incubated for 24 to 48 hrs by broth microdilution method; assay type: protein-complex assay; in short: as §3
[22] = target: T1, MexXY/OprM (Pseudomonas aeruginosa (strain ATCC 15692 / DSM 22644 / CIP 104116 / JCM14847 / LMG 12228 / 1C / PRS 101 / PAO1)); assay: Inhibition of MexXY/OPRM in Pseudomonas aeruginosa C93 assessed as reduction in bacterial resistance to tobramycin by measuring fold reduction in tobramycin MIC at 80 ug/ml incubated for 24 to 48 hrs by broth microdilution method; assay type: protein-complex assay; in short: as §3
[23] = target: T1, MexXY/OprM (Pseudomonas aeruginosa (strain ATCC 15692 / DSM 22644 / CIP 104116 / JCM14847 / LMG 12228 / 1C / PRS 101 / PAO1)); assay: Inhibition of MexXY/OPRM in Pseudomonas aeruginosa C95 assessed as reduction in bacterial resistance to tobramycin by measuring fold reduction in tobramycin MIC at 80 ug/ml incubated for 24 to 48 hrs by broth microdilution method; assay type: protein-complex assay; in short: as §3
[24] = target: T1, MexXY/OprM (Pseudomonas aeruginosa (strain ATCC 15692 / DSM 22644 / CIP 104116 / JCM14847 / LMG 12228 / 1C / PRS 101 / PAO1)); assay: Inhibition of MexXY/OPRM in Pseudomonas aeruginosa C104 assessed as reduction in bacterial resistance to tobramycin by measuring fold reduction in tobramycin MIC at 80 ug/ml incubated for 24 to 48 hrs by broth microdilution method; assay type: protein-complex assay

Compound: COc1ccc2cc3[n+](cc2c1OC)CCc1cc2c(cc1-3)OCO2 [BERBERINE]
- MIC [1]: 0.5 µg/mL
- MIC [2]: 32 µg/mL
- MIC [3]: 8 µg/mL
- Activity [4]: 2 log10CFU
- Activity [5]: Non-Toxic
- inhibition [6]: inactive
- inhibition [7]: inactive
- inhibition [8]: inactive
- inhibition [9]: inactive
- inhibition [10]: inactive
- inhibition [11]: inactive
- inhibition [12]: inactive
- inhibition [13]: inactive
- inhibition [14]: inactive
- inhibition [15]: inactive
- inhibition [16]: inactive
- inhibition [17]: inactive
- inhibition [18]: inactive
- fold change (FC) [19]: > 2
- fold change (FC) [20]: > 2
- fold change (FC) [21]: > 2
- fold change (FC) [22]: > 2
- fold change (FC) [23]: > 2
- fold change (FC) [24]: > 2
